According to ChEMBL document CHEMBL4138069, “Design, synthesis, molecular-docking and antimycobacterial evaluation of some novel 1,2,3-triazolyl xanthenones” (Medchemcomm, 2017):
Values after ≈ are worked out from the molar mass of the structure shown.

Key:
[1] = tested on: Mycobacterium tuberculosis; test: Antimycobacterial activity against Mycobacterium tuberculosis H37Rv ATCC 27294 assessed as inhibition of bacterial growth incubated for 28 days; type: functional; details: H37Rv ATCC 27294, 672 h
Procedure, shortened: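 Agar dilution in Middlebrook 7H11 with OADC, two-fold dilutions at final 50 to 0.78 μg mL–1. Inoculum from fresh 7H11 slants, adjusted to 1 mg mL–1 wet weight in 0.05% Tween 80 saline, diluted 10–2 to about 10^7 cfu mL–1; 5 μL spotted per tube. Incubated at 37 °C. MIC = lowest concentration giving complete growth inhibition, read at 28 days, in triplicate.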

Staphylococcus aureus = test: Antibacterial activity against Staphylococcus aureus MTCC 96 by agar dilution method; type: functional
Procedure, shortened: (§1)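 Minimum inhibitory concentration measured by agar dilution against three Gram-positive and three Gram-negative MTCC strains; read out as MIC.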

Bacillus subtilis = test: Antibacterial activity against Bacillus subtilis MTCC 121 by agar dilution method; type: functional; procedure, shortened: as §1
Bacillus cereus = test: Antibacterial activity against Bacillus cereus MTCC 430 by agar dilution method; type: functional; procedure, shortened: as §1
Escherichia coli = test: Antibacterial activity against Escherichia coli MTCC 1652 by agar dilution method; type: functional; procedure, shortened: as §1
Pseudomonas aeruginosa = test: Antibacterial activity against Pseudomonas aeruginosa MTCC 741 by agar dilution method; type: functional; procedure, shortened: as §1
Klebsiella aerogenes = test: Antibacterial activity against Enterobacter aerogenes MTCC 111 by agar dilution method; type: functional; procedure, shortened: as §1
Aspergillus niger = test: Antifungal activity against Aspergillus niger MTCC 282; type: functional
Procedure, shortened: (§2)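 Antifungal read-out was MIC in μg mL–1, with fluconazole as the reference drug.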

Candida albicans = test: Antifungal activity against Candida albicans MTCC 9062; type: functional; procedure, shortened: as §2
[2] = Lipophilicity, log P of the compound; type: physicochemical; details: octanol/water
Procedure, shortened: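 Value is a calculated log P (clog P), computed rather than measured experimentally.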

[3] = Cytotoxicity in HEK cells assessed as inhibition of cell growth at 50 ug/ml incubated for 72 hrs by MTT assay; type: cell-based; details: human, read-out: GI
Procedure, shortened: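 HEK cells were exposed to compound at 50 μg mL–1 for 72 h. Viability was taken from cellular conversion of MTT to formazan, using a non-radioactive cell proliferation kit.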

| Compound | MIC [1] [µg/mL] | MIC (Staphylococcus aureus) [µg/mL] | MIC (Bacillus subtilis) [µg/mL] | MIC (Bacillus cereus) [µg/mL] | MIC (Escherichia coli) [µg/mL] | MIC (Pseudomonas aeruginosa) [µg/mL] | MIC (Klebsiella aerogenes) [µg/mL] | MIC (Aspergillus niger) [µg/mL] | MIC (Candida albicans) [µg/mL] | logP [2] | inhibition at 72 h, 50 ug/ml [3] [%] |
| --- | --- | --- | --- | --- | --- | --- | --- | --- | --- | --- | --- |
| NNC(=O)c1ccncc1 [ISONIAZID] | 0.72 (≈ 5.25 µM) | – | – | – | – | – | – | – | – | – | – |
| CO[C@H]1/C=C/O[C@@]2(C)Oc3c(C)c(O)c4c(O)c(c(/C=N/N5CCN(C)CC5)c(O)c4c3C2=O)NC(=O)/C(C)=C\C=C\[C@H](C)[C@H](O)[C@@H](C)[C@@H](O)[C@@H](C)[C@H](OC(C)=O)[C@@H]1C [RIFAMPIN] | 0.24 (≈ 0.292 µM) | – | – | – | – | – | – | – | – | – | – |
| O=C(O)c1cn(C2CC2)c2cc(N3CCNCC3)c(F)cc2c1=O [CIPROFLOXACIN] | – | ≤ 6.25 | ≤ 6.25 | ≤ 6.25 | ≤ 6.25 | ≤ 6.25 | ≤ 6.25 | – | – | – | – |
| O=Cc1cn(-c2ccccc2)nn1 | 25 (≈ 144 µM) | – | – | – | – | – | – | – | – | – | – |
| CC1(C)CC(=O)C2=C(C1)Oc1ccc3ccccc3c1C2c1cn(-c2ccccc2)nn1 (configuration not stated) | 12.5 (≈ 29.7 µM) | 6.25 (≈ 14.8 µM) | 25 (≈ 59.3 µM) | 12.5 (≈ 29.7 µM) | 12.5 (≈ 29.7 µM) | 25 (≈ 59.3 µM) | 6.25 (≈ 14.8 µM) | 6.25 (≈ 14.8 µM) | 25 (≈ 59.3 µM) | 4.65 | – |
| O=Cc1cn(-c2ccc(Cl)cc2)nn1 | 6.25 (≈ 30.1 µM) | – | – | – | – | – | – | – | – | – | – |
| COc1ccccc1-n1cc(C2C3=C(CCCC3=O)Oc3ccc4ccccc4c32)nn1 (configuration not stated) | 25 (≈ 59 µM) | 6.25 (≈ 14.8 µM) | 12.5 (≈ 29.5 µM) | 25 (≈ 59 µM) | 12.5 (≈ 29.5 µM) | 6.25 (≈ 14.8 µM) | 6.25 (≈ 14.8 µM) | 12.5 (≈ 29.5 µM) | 6.25 (≈ 14.8 µM) | 3.73 | – |
| O=C1CCCC2=C1C(c1cn(-c3ccc([N+](=O)[O-])cc3)nn1)c1c(ccc3ccccc13)O2 (configuration not stated) | > 25 | > 100 | > 100 | > 100 | 50 (≈ 114 µM) | 50 (≈ 114 µM) | > 100 | > 100 | > 100 | – | – |
| CC1(C)CC(=O)C2=C(C1)Oc1ccc3ccccc3c1C2c1cn(-c2ccc([N+](=O)[O-])cc2)nn1 (configuration not stated) | > 25 | 12.5 (≈ 26.8 µM) | 6.25 (≈ 13.4 µM) | 6.25 (≈ 13.4 µM) | 3.12 (≈ 6.69 µM) | 12.5 (≈ 26.8 µM) | 3.12 (≈ 6.69 µM) | 6.25 (≈ 13.4 µM) | 3.12 (≈ 6.69 µM) | – | – |
| O=C1CCCC2=C1C(c1cn(-c3ccc(Cl)cc3)nn1)c1c(ccc3ccccc13)O2 (configuration not stated) | 3.12 (≈ 7.3 µM) | 12.5 (≈ 29.2 µM) | 50 (≈ 117 µM) | 12.5 (≈ 29.2 µM) | 12.5 (≈ 29.2 µM) | 25 (≈ 58.4 µM) | 12.5 (≈ 29.2 µM) | > 100 | > 100 | 4.41 | 18.1 |
| O=Cc1cn(-c2ccccc2Cl)nn1 | 25 (≈ 120 µM) | – | – | – | – | – | – | – | – | – | – |
| OC(Cn1cncn1)(Cn1cncn1)c1ccc(F)cc1F [FLUCONAZOLE] | – | – | – | – | – | – | – | ≤ 3.12 | ≤ 3.12 | – | – |
| O=C1CCCC2=C1C(c1cn(-c3ccc(O)cc3)nn1)c1c(ccc3ccccc13)O2 (configuration not stated) | > 25 | > 100 | > 100 | > 100 | > 100 | > 100 | > 100 | > 100 | > 100 | 3.46 | – |
| COc1ccc(-n2cc(C=O)nn2)cc1 | 12.5 (≈ 61.5 µM) | – | – | – | – | – | – | – | – | – | – |
| CC[C@@H](CO)NCCN[C@@H](CC)CO [ETHAMBUTOL] | 7.64 (≈ 37.4 µM) | – | – | – | – | – | – | – | – | – | – |
| CC1(C)CC(=O)C2=C(C1)Oc1ccc3ccccc3c1C2c1cn(-c2ccc(Cl)cc2)nn1 (configuration not stated) | 3.12 (≈ 6.85 µM) | 12.5 (≈ 27.4 µM) | 12.5 (≈ 27.4 µM) | 12.5 (≈ 27.4 µM) | 12.5 (≈ 27.4 µM) | 12.5 (≈ 27.4 µM) | 12.5 (≈ 27.4 µM) | 12.5 (≈ 27.4 µM) | 12.5 (≈ 27.4 µM) | 5.21 | 18.1 |
| CC1(C)CC(=O)C2=C(C1)Oc1ccc3ccccc3c1C2c1cn(-c2ccc(O)cc2)nn1 (configuration not stated) | > 25 | 6.25 (≈ 14.3 µM) | 6.25 (≈ 14.3 µM) | 12.5 (≈ 28.6 µM) | 3.12 (≈ 7.13 µM) | 6.25 (≈ 14.3 µM) | 6.25 (≈ 14.3 µM) | 12.5 (≈ 28.6 µM) | 3.12 (≈ 7.13 µM) | 4.26 | – |
| O=C1CCCC2=C1C(c1cn(-c3ccccc3)nn1)c1c(ccc3ccccc13)O2 (configuration not stated) | 12.5 (≈ 31.8 µM) | 3.12 (≈ 7.93 µM) | 3.12 (≈ 7.93 µM) | 3.12 (≈ 7.93 µM) | 3.12 (≈ 7.93 µM) | 3.12 (≈ 7.93 µM) | 3.12 (≈ 7.93 µM) | 3.12 (≈ 7.93 µM) | 3.12 (≈ 7.93 µM) | 3.85 | – |
| O=C1CCCC2=C1C(c1cn(-c3cccc(C(F)(F)F)c3)nn1)c1c(ccc3ccccc13)O2 (configuration not stated) | > 25 | 6.25 (≈ 13.5 µM) | 12.5 (≈ 27.1 µM) | 25 (≈ 54.2 µM) | 12.5 (≈ 27.1 µM) | 6.5 (≈ 14.1 µM) | 12.5 (≈ 27.1 µM) | 50 (≈ 108 µM) | 50 (≈ 108 µM) | 4.77 | – |
| COc1ccccc1-n1cc(C2C3=C(CC(C)(C)CC3=O)Oc3ccc4ccccc4c32)nn1 (configuration not stated) | 12.5 (≈ 27.7 µM) | > 100 | > 100 | 50 (≈ 111 µM) | 25 (≈ 55.4 µM) | > 100 | > 100 | > 100 | 25 (≈ 55.4 µM) | 4.53 | – |
| NC(=O)c1cnccn1 [PYRAZINAMIDE] | 50.8 (≈ 412 µM) | – | – | – | – | – | – | – | – | – | – |
| O=C1CCCC2=C1C(c1cn(-c3ccccc3Cl)nn1)c1c(ccc3ccccc13)O2 (configuration not stated) | 25 (≈ 58.4 µM) | > 100 | > 100 | > 100 | 12.5 (≈ 29.2 µM) | 50 (≈ 117 µM) | 50 (≈ 117 µM) | 12.5 (≈ 29.2 µM) | > 100 | 4.41 | – |
| O=Cc1cn(-c2ccc(O)cc2)nn1 | > 25 | – | – | – | – | – | – | – | – | – | – |
| CC1(C)CC(=O)C2=C(C1)Oc1ccc3ccccc3c1C2c1cn(-c2cccc(C(F)(F)F)c2)nn1 (configuration not stated) | > 25 | 25 (≈ 51.1 µM) | 50 (≈ 102 µM) | 12.5 (≈ 25.5 µM) | 100 (≈ 204 µM) | 25 (≈ 51.1 µM) | 25 (≈ 51.1 µM) | 12.5 (≈ 25.5 µM) | 100 (≈ 204 µM) | 5.57 | – |
| O=Cc1cn(-c2cccc(C(F)(F)F)c2)nn1 | > 25 | – | – | – | – | – | – | – | – | – | – |
| COc1ccc(-n2cc(C3C4=C(CCCC4=O)Oc4ccc5ccccc5c43)nn2)cc1 (configuration not stated) | 6.25 (≈ 14.8 µM) | 3.12 (≈ 7.37 µM) | 12.5 (≈ 29.5 µM) | 3.12 (≈ 7.37 µM) | 3.12 (≈ 7.37 µM) | 6.25 (≈ 14.8 µM) | 6.25 (≈ 14.8 µM) | 3.12 (≈ 7.37 µM) | 3.12 (≈ 7.37 µM) | 3.73 | 22.2 |
| COc1ccc(-n2cc(C3C4=C(CC(C)(C)CC4=O)Oc4ccc5ccccc5c43)nn2)cc1 (configuration not stated) | 6.25 (≈ 13.8 µM) | 6.25 (≈ 13.8 µM) | 6.25 (≈ 13.8 µM) | 3.12 (≈ 6.91 µM) | 12.5 (≈ 27.7 µM) | 6.25 (≈ 13.8 µM) | 6.25 (≈ 13.8 µM) | 3.12 (≈ 6.91 µM) | 6.25 (≈ 13.8 µM) | 4.53 | 21.2 |
| COc1ccccc1-n1cc(C=O)nn1 | > 25 | – | – | – | – | – | – | – | – | – | – |
| O=Cc1cn(-c2ccc([N+](=O)[O-])cc2)nn1 | > 25 | – | – | – | – | – | – | – | – | – | – |
| CC1(C)CC(=O)C2=C(C1)Oc1ccc3ccccc3c1C2c1cn(-c2ccccc2Cl)nn1 (configuration not stated) | 25 (≈ 54.8 µM) | 3.12 (≈ 6.84 µM) | 6.25 (≈ 13.7 µM) | 3.12 (≈ 6.84 µM) | 3.12 (≈ 6.84 µM) | 6.25 (≈ 13.7 µM) | 12.5 (≈ 27.4 µM) | 3.12 (≈ 6.84 µM) | 3.12 (≈ 6.84 µM) | 5.21 | – |
